Active and inactive are the calls of the source. The calls are words filed in the database; no cut-off is given here.
Legend:
T47D [1] = assay: Activation of HIF-1 (unknown origin) transfected in human T47D cells at 3 to 30 uM after 16 hrs by luciferase reporter gene assay; type: cell-based
Procedure, shortened: (§1)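 T47D breast tumor cells grown in DMEM/F12 with L-glutamine, 10% FBS and penicillin/streptomycin, transfected with HIF-1 reporter pHRE3-TK-Luc; compound exposure 16 h. Luciferase activity normalized to untreated control as relative luciferase activity; 1,10-phenanthroline used as HIF-1 activator control. Mean + SD, n = 4.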

MDA-MB-231 = assay: Cytotoxicity against human MDA-MB-231 cells assessed as growth inhibition at 3 to 30 uM after 48 hrs by SRB assay; type: functional, cell-based
Procedure, shortened: (§2)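 T47D or MDA-MB-231 breast tumor cells (DMEM/F12, 10% FBS, penicillin/streptomycin) plated in 96-well format and exposed to compound for 48 h. Viability read by sulforhodamine B staining and expressed as % inhibition relative to untreated control. One representative experiment in triplicate, mean with SD.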

T47D [2] = assay: Cytotoxicity against human T47D cells assessed as growth inhibition at 3 to 30 uM after 48 hrs by SRB assay; type: functional, cell-based; procedure, shortened: as §2
T47D [3] = assay: Activation of HIF-1 in human T47D cells assessed as increase in secreted VEGF production at 10 uM after 16 hrs by ELISA; type: cell-based
Procedure, shortened: (§3)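 T47D cells treated at 10 μM for 16 h. VEGF protein measured by ELISA in conditioned medium (secreted) or cell lysate (cellular), normalized to cellular protein by micro BCA assay. Untreated medium control; 1,10-phenanthroline positive control. Mean + SD pooled from two independent experiments (n = 3); p < 0.05 versus untreated control flagged.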

T47D [4] = assay: Activation of HIF-1 in human T47D cells assessed as increase in cellular VEGF production at 10 uM after 16 hrs by ELISA; type: cell-based; procedure, shortened: as §3
T47D [5] = assay: Activation of HIF-1 (unknown origin) transfected in human T47D cells at 10 uM after 16 hrs by luciferase reporter gene assay relative to control; type: cell-based; procedure, shortened: as §1
T47D [6] = assay: Cytotoxicity against human T47D cells assessed as growth inhibition at 30 uM after 48 hrs by SRB assay relative to control; type: functional; details: read-out: GI; procedure, shortened: as §2
T47D (Homo sapiens) = assay: Activation of HIF-1 in human T47D cells assessed as increase in VEGF production at 10 uM after 16 hrs by ELISA

| Structure (SMILES) | Activity (T47D [1]) | growth inhibition (GI) (MDA-MB-231) | growth inhibition (GI) (T47D [2]) | Activity (T47D [3]) | Activity (T47D [4]) | Activity (T47D [5]) [%] | inhibition of growth at 30 µM (T47D [6]) [%] | Activity (T47D (Homo sapiens)) |
| --- | --- | --- | --- | --- | --- | --- | --- | --- |
| COC1=CC(=O)C2=C(C[C@]3(O2)[C@@H](C)CC[C@H]2C(C)(C)CCC[C@@]23C)C1=O | inactive | Dose-dependent effect | Dose-dependent effect |  |  |  |  |  |
| COC(=O)c1cc2c(c(O)c1O)O[C@@]1(C2)[C@@H](C)CC[C@H]2C(C)(C)CCC[C@@]21C | inactive | Dose-dependent effect | Dose-dependent effect |  |  |  |  |  |
| COC1=CC(=O)C(O)=C(C[C@]2(C)[C@H](C)CC[C@]34C[C@@]3(C)CCC[C@@H]24)C1=O |  | Dose-dependent effect | Dose-dependent effect | Active | Active | 1000 | 58 | Active |
| COC1=CC(=O)C2=C(C[C@]3(C)[C@H](C)CC[C@]45C[C@@]4(C)CCC[C@]53O2)C1=O | inactive | Dose-dependent effect | Dose-dependent effect |  |  |  |  |  |
| COC1=CC(=O)C2=C(C[C@@H]3[C@@]4(C)CCCC(C)(C)[C@@H]4CC[C@@]3(C)O2)C1=O | inactive | Dose-dependent effect | Dose-dependent effect |  |  |  |  |  |
| CC1(C)CCC[C@]2(C)[C@H]3Cc4cc(O)ccc4O[C@@]3(C)CC[C@@H]12 | inactive | inactive | inactive |  |  |  |  |  |
| c1cnc2c(c1)ccc1cccnc12 |  |  |  | Active | Active |  |  |  |
| C=C1CCC[C@@]23OC4=C(C[C@]2(C)[C@H](C)CC[C@@]13C)C(=O)C(OC)=CC4=O | inactive | Dose-dependent effect | Dose-dependent effect |  |  |  |  |  |
| C=C1CCC[C@H]2[C@](C)(CC3=C(O)C(=O)C=C(OC)C3=O)[C@@H](C)CC[C@]12C [ILIMAQUINONE] |  | Dose-dependent effect | Dose-dependent effect | Active | Active | 930 | 56 | Active |
| C=C1CCC[C@H]2[C@](C)(CC3=C(O)C(=O)C=C(OC)C3=O)[C@H](C)CC[C@@]12C (relative stereo) |  | Dose-dependent effect | Dose-dependent effect | Active | Active | 830 | 60 | Active |

Source: ChEMBL document CHEMBL2385008, “Inducers of hypoxic response: marine sesquiterpene quinones activate HIF-1” (2013)
